Experiments:
Assay type in all cases: functional
[1] = tested on: HOP-62; assay: Growth inhibition of human HOP62 cells incubated for 48 hrs by sulforhodamine B assay; conditions: HOP-62, 48 h
Outline: (§1)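 NCI-60 screen. Compounds were dosed at five concentrations spanning 10^-4 to 10^-8 M for 48 h at 37 °C. Cells were TCA-fixed, stained with 0.4% SRB and read at 515 nm against time-zero and vehicle controls. GI50 is the concentration giving a 50% reduction in net protein increase.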

[2] = tested on: TK-10; assay: Growth inhibition of human TK10 cells incubated for 48 hrs by sulforhodamine B assay; conditions: TK-10, 48 h
Outline: (§2)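 NCI-60 screen run at NCI. Cells grown in RPMI medium with 5% FBS and 2 mM L-glutamine, plated at 5,000–40,000 cells/well, and preincubated 24 h at 37 °C. Time-zero plates were TCA-fixed. Compounds came from DMSO stocks and were tested at five concentrations from 10^-4 to 10^-8 M for 48 h. Cells were then TCA-fixed, stained with 0.4% SRB, and OD read at 515 nm. GI50 is the concentration giving a 50% reduction in net protein increase versus control.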

[3] = tested on: OVCAR-3; assay: Growth inhibition of human OVCAR3 cells incubated for 48 hrs by sulforhodamine B assay; conditions: OVCAR-3, 48 h; outline: as §1
[4] = tested on: MDA-MB-435; assay: Growth inhibition of human MDA-MB-435 cells incubated for 48 hrs by sulforhodamine B assay; conditions: MDA-MB-435, 48 h; outline: as §1
[5] = tested on: OVCAR-8; assay: Growth inhibition of human OVCAR8 cells incubated for 48 hrs by sulforhodamine B assay; conditions: OVCAR-8, 48 h; outline: as §1
[6] = tested on: COLO 205; assay: Growth inhibition of human COLO205 cells incubated for 48 hrs by sulforhodamine B assay; conditions: COLO 205, 48 h; outline: as §1
[7] = tested on: ACHN; assay: Growth inhibition of human ACHN cells incubated for 48 hrs by sulforhodamine B assay; outline: as §1
[8] = tested on: M14; assay: Growth inhibition of human M14 cells incubated for 48 hrs by sulforhodamine B assay; conditions: M14, 48 h; outline: as §1
[9] = tested on: MDA-MB-468; assay: Growth inhibition of human MDA-MB-468 cells incubated for 48 hrs by sulforhodamine B assay; conditions: MDA-MB-468, 48 h; outline: as §1
[10] = tested on: SR; assay: Growth inhibition of human SR cells incubated for 48 hrs by sulforhodamine B assay; outline: as §2
[11] = tested on: MDA-MB-231; assay: Growth inhibition of human MDA-MB-231/ATCC cells incubated for 48 hrs by sulforhodamine B assay; conditions: MDA-MB-231, 48 h; outline: as §1
[12] = tested on: 786-0; assay: Growth inhibition of human 786-0 cells incubated for 48 hrs by sulforhodamine B assay; conditions: 786-0, 48 h; outline: as §1
[13] = tested on: OVCAR-4; assay: Growth inhibition of human OVCAR4 cells incubated for 48 hrs by sulforhodamine B assay; conditions: OVCAR-4, 48 h; outline: as §1
[14] = tested on: DU-145; assay: Growth inhibition of human DU145 cells incubated for 48 hrs by sulforhodamine B assay; conditions: DU-145, 48 h; outline: as §1
[15] = tested on: PC-3; assay: Growth inhibition of human PC3 cells incubated for 48 hrs by sulforhodamine B assay; conditions: PC-3, 48 h; outline: as §1
[16] = tested on: SNB-75; assay: Growth inhibition of human SNB75 cells incubated for 48 hrs by sulforhodamine B assay; conditions: SNB-75, 48 h; outline: as §2
[17] = tested on: SK-MEL-2; assay: Growth inhibition of human SK-MEL-2 cells incubated for 48 hrs by sulforhodamine B assay; conditions: SK-MEL-2, 48 h; outline: as §1
[18] = tested on: CAKI-1; assay: Growth inhibition of human Caki1 cells incubated for 48 hrs by sulforhodamine B assay; conditions: CAKI-1, 48 h; outline: as §1
[19] = tested on: Hs-578T; assay: Growth inhibition of human Hs 578T cells incubated for 48 hrs by sulforhodamine B assay; outline: as §1
[20] = tested on: IGROV-1; assay: Growth inhibition of human IGROV1 cells incubated for 48 hrs by sulforhodamine B assay; conditions: IGROV-1, 48 h; outline: as §1
[21] = tested on: EKVX; assay: Growth inhibition of human EKVX cells incubated for 48 hrs by sulforhodamine B assay; outline: as §1
[22] = tested on: SK-MEL-5; assay: Growth inhibition of human SK-MEL-5 cells incubated for 48 hrs by sulforhodamine B assay; conditions: SK-MEL-5, 48 h; outline: as §1
[23] = tested on: T47D; assay: Growth inhibition of human T47D cells incubated for 48 hrs by sulforhodamine B assay; outline: as §2
[24] = Potency index, ratio of melampomagnolide-B EC50 to compound EC50 for human M9-ENL1 cells
Outline: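 M9-ENL1 AML cells, derived by MLL-ENL transduction of human blood cells, were plated at 10^6 cells/mL in alpha-MEM with 5% human plasma, 20% FBS, SCF, IL-3, IL-7 and FLT3 ligand. Exposure was 24 h. Non-apoptotic (Annexin V/7-AAD double-negative) fraction was normalized to vehicle, in triplicate, to give EC50. PTL and MMB were run as reference controls.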

[25] = tested on: BT-549; assay: Growth inhibition of human BT549 cells incubated for 48 hrs by sulforhodamine B assay; conditions: BT-549, 48 h; outline: as §1

Compound | GI50 [1] [nM] | GI50 [2] [nM] | GI50 [3] [nM] | GI50 [4] [nM] | GI50 [5] [nM] | GI50 [6] [nM] | GI50 [8] [nM] | GI50 [9] [nM] | GI50 [10] [nM] | GI50 [11] [nM] | GI50 [12] [nM] | GI50 [13] [nM] | GI50 [14] [nM] | GI50 [15] [nM] | GI50 [16] [µM] | GI50 [17] [nM] | GI50 [19] [nM] | GI50 [20] [nM] | GI50 [21] [nM] | GI50 [22] [nM] | also measured
C=C1C(=O)O[C@@H]2[C@H]3O[C@]3(C)CC/C=C(/COC(=O)c3cc4cc(F)ccc4[nH]3)CC[C@@H]12 | 2920 | 1830 | 1200 | 1500 | 2170 | 1640 | 1890 | 1860 | 2030 | 1590 | 1780 | 1670 | 1670 | 1700 | 11.1 | 1950 | 2950 | 1440 | 1580 | 1850 | GI50 [7]: 1460 nM; GI50 [18]: 1200 nM; GI50 [23]: 1560 nM; Ratio IC50 [24]: 2 - 20
C=C1C(=O)O[C@@H]2[C@H]3O[C@]3(C)CC/C=C(/COC(=O)c3cn(C)c4ccccc34)CC[C@@H]12 | 1810 | 1100 | 380 | 1350 | 800 | 1240 | 1410 | 440 | 340 | 1050 | 1460 | 1140 | 1010 | 1470 | 1.09 | 1380 | 2390 | 690 | 960 | 1420 | GI50 [25]: 510 nM; GI50 [7]: 820 nM; GI50 [23]: 1190 nM; Ratio IC50 [24]: 2 - 20
C=C1C(=O)O[C@@H]2[C@H]3O[C@]3(C)CC/C=C(/COC(=O)c3cc4ccccc4s3)CC[C@@H]12 | 1810 | 1550 | 440 | 1330 | 1800 | 1710 | 1750 | 1630 | 520 | 1970 | 1520 | 2080 | 1050 | 1830 | 3.52 | 1750 | 2890 | 1760 | 1690 | 1750 | GI50 [7]: 1500 nM; GI50 [18]: 1460 nM; GI50 [23]: 1470 nM; Ratio IC50 [24]: 2 - 20
C=C1C(=O)O[C@@H]2[C@H]3O[C@]3(C)CC/C=C(/COC(=O)CCCc3c[nH]c4ccccc34)CC[C@@H]12 | 6540 | 1640 | 1530 | 1730 | 3380 | 1860 | 1660 | 1760 | 1730 | 1780 | 1600 | 1660 | 1670 | 1920 | 12.6 | 1960 | 3190 | 1630 | 2020 | 1740 | GI50 [25]: 1370 nM; GI50 [23]: 2170 nM; Ratio IC50 [24]: 2 - 20

Source: ChEMBL document CHEMBL4138104, “Indole carboxylic acid esters of melampomagnolide B are potent anticancer agents against both hematological and solid tumor cells” (Eur J Med Chem, 2017)
